Assay results taken from ChEMBL document CHEMBL3351631, “Towards the next generation of dual Bcl-2/Bcl-xL inhibitors” (Bioorg Med Chem Lett, 2014).
Values after ≈ are worked out from the molar mass of the structure shown.

Assays:
[1] = biological target: Apoptosis regulator Bcl-2 (Homo sapiens, UniProt P10415); assay: Inhibition of c-terminal 6xHis-tagged Bcl-2 (amino acids 1 to 204) (unknown origin) preincubated for 1 hr prior to substrate addition measured after 20 mins by fluorescence polarization assay
Sequence of Apoptosis regulator Bcl-2 (P10415 whole entry, the tested form may be a part): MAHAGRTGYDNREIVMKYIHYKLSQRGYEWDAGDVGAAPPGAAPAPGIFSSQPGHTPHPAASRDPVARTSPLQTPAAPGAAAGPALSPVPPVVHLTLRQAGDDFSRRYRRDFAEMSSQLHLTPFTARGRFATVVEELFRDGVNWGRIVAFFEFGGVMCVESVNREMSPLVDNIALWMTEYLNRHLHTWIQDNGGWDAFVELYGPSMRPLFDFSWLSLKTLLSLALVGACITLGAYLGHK

Bcl-2-like protein 1 = Bcl-2-like protein 1 (Homo sapiens, UniProt Q07817); assay: Inhibition of c-terminal 6xHis-tagged Bcl-xL (amino acids 1 to 209) (unknown origin) preincubated for 1 hr prior to substrate addition measured after 20 mins by fluorescence polarization assay
Sequence of Bcl-2-like protein 1 (Q07817 whole entry, the tested form may be a part): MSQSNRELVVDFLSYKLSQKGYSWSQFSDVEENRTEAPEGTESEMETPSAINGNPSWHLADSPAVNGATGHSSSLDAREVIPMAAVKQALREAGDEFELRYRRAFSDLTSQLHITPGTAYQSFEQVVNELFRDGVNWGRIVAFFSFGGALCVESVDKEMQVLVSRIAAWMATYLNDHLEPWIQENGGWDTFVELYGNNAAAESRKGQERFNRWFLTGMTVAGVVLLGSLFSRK
Procedure, shortened: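 Bcl-xL (aa 1–209, C-terminal 6xHis) at 0.8 nM preincubated 1 h with serial antagonist dilutions, then 2 nM FITC-labelled Bim BH3 peptide tracer added; buffer 20 mM HEPES pH 7.5, 1 mM DTT, 0.005% Tween-20, 50 mM NaCl.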

RS4-11 = assay: Induction of apoptosis in human RS4:11 cells overexpressing BCL-2 assessed as caspase 3/7 activation after 6 hrs by quantitative luminescence assay; type: functional, cell-based; details: RS4-11, 6 h
Procedure, shortened: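 RS4;11 cells seeded 10,000/well in RPMI with 10% FBS; after 16 h, compound added in duplicate for 6 h at 37 °C. Equal volume of Caspase-Glo 3/7 reagent added, 1 h, luminescence read. DMSO set minimum and ABT-263 maximum caspase activity. EC50 averaged from at least two experiments.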

[2] = Equilibrium solubility of the compound at pH 7.4; type: physicochemical; details: buffer
[3] = Dissociation constant, pKa of the compound; type: physicochemical

O=C(NS(=O)(=O)c1ccc(N[C@H](CCN2CCOCC2)CSc2ccccc2)c(S(=O)(=O)C(F)(F)F)c1)c1ccc(P2(=O)CCN(Cc3ccccc3-c3ccc(Cl)cc3)CC2)cc1
IC50 [1]: > 1100 nM
IC50 (Bcl-2-like protein 1): 308 nM
EC50 (RS4-11): > 1100 nM
solubility thermodynamic [2]: 4 µM (≈ 3.9 µg/mL)

CCOC(=O)C1(Cc2ccccc2-c2ccc(Cl)cc2)CCN(c2ccc(C(=O)NS(=O)(=O)c3ccc(N[C@H](CCN4CCOCC4)CSc4ccccc4)c(S(=O)(=O)C(F)(F)F)c3)cc2)CC1
IC50 [1]: 17 nM
IC50 (Bcl-2-like protein 1): 30 nM
EC50 (RS4-11): 1790 nM
solubility thermodynamic [2]: < 1.5 µM

N#CC1(Cc2ccccc2-c2ccc(Cl)cc2)CCN(c2ccc(C(=O)NS(=O)(=O)c3ccc(N[C@H](CCN4CCOCC4)CSc4ccccc4)c(S(=O)(=O)C(F)(F)F)c3)cc2)CC1
IC50 [1]: < 10 nM
IC50 (Bcl-2-like protein 1): < 10 nM
EC50 (RS4-11): 504 nM
solubility thermodynamic [2]: 2 µM (≈ 1.93 µg/mL)

CN(C)CCOc1ccc(-c2ccc(Cl)cc2)c(CN2CCN(c3ccc(C(=O)NS(=O)(=O)c4ccc(N[C@H](CCN5CCOCC5)CSc5ccccc5)c(S(=O)(=O)C(F)(F)F)c4)cc3)CC2)c1
IC50 [1]: < 10 nM
IC50 (Bcl-2-like protein 1): < 10 nM
EC50 (RS4-11): 23 nM
solubility thermodynamic [2]: < 1 µM

O=C(NS(=O)(=O)c1ccc(N[C@H](CCN2CCOCC2)CSc2ccccc2)c(S(=O)(=O)C(F)(F)F)c1)c1ccc(N2CCN(Cc3ccccc3-c3ccc(Cl)cc3)CC2)nn1
pKa [3]: 3.6
IC50 [1]: 270 nM
IC50 (Bcl-2-like protein 1): 378 nM
EC50 (RS4-11): 563 nM
solubility thermodynamic [2]: 38 µM (≈ 35.9 µg/mL)

NCC1(Cc2ccccc2-c2ccc(Cl)cc2)CCN(c2ccc(C(=O)NS(=O)(=O)c3ccc(N[C@H](CCN4CCOCC4)CSc4ccccc4)c(S(=O)(=O)C(F)(F)F)c3)cc2)CC1
IC50 [1]: < 10 nM
IC50 (Bcl-2-like protein 1): < 10 nM
EC50 (RS4-11): 395 nM
solubility thermodynamic [2]: < 1 µM

O=C(NS(=O)(=O)c1ccc(N[C@H](CCN2CCOCC2)CSc2ccccc2)c(S(=O)(=O)C(F)(F)F)c1)c1ccc(N2CCC([S@@+]([O-])c3ccccc3-c3ccc(Cl)cc3)CC2)cc1
IC50 [1]: 19 nM
IC50 (Bcl-2-like protein 1): 11 nM
EC50 (RS4-11): 90 nM
solubility thermodynamic [2]: 26 µM (≈ 25.4 µg/mL)

O=C(NS(=O)(=O)c1ccc(N[C@H](CCN2CCOCC2)CSc2ccccc2)c(S(=O)(=O)C(F)(F)F)c1)c1ccc(N2CCN(Cc3cccnc3-c3ccc(Cl)cc3)CC2)cc1
IC50 [1]: 26 nM
IC50 (Bcl-2-like protein 1): 25 nM
EC50 (RS4-11): 374 nM

O=C(NS(=O)(=O)c1ccc(N[C@H](CCN2CCOCC2)CSc2ccccc2)c(S(=O)(=O)C(F)(F)F)c1)c1ccc(N2CCC(C(=O)c3ccccc3-c3ccc(Cl)cc3)CC2)cc1
IC50 [1]: 65 nM
IC50 (Bcl-2-like protein 1): < 10 nM
EC50 (RS4-11): > 1100 nM

O=C(NS(=O)(=O)c1ccc(N[C@H](CCN2CCOCC2)CSc2ccccc2)c(S(=O)(=O)C(F)(F)F)c1)c1ccc(N2CCP(=O)(Cc3ccccc3-c3ccc(Cl)cc3)CC2)cc1
IC50 [1]: 54 nM
IC50 (Bcl-2-like protein 1): 18 nM
EC50 (RS4-11): > 1100 nM
solubility thermodynamic [2]: 21 µM (≈ 20.5 µg/mL)

O=C(NS(=O)(=O)c1ccc(N[C@H](CCN2CCOCC2)CSc2ccccc2)c(S(=O)(=O)C(F)(F)F)c1)c1ccc(N2CCN(Cc3ccncc3-c3ccc(Cl)cc3)CC2)cc1
IC50 [1]: < 10 nM
IC50 (Bcl-2-like protein 1): 15 nM
EC50 (RS4-11): 201 nM

O=C(NS(=O)(=O)c1ccc(N[C@H](CCN2CCOCC2)CSc2ccccc2)c(S(=O)(=O)C(F)(F)F)c1)c1ccc(N2CC3(CN(Cc4ccccc4-c4ccc(Cl)cc4)C3)C2)cc1
IC50 [1]: > 468 nM
IC50 (Bcl-2-like protein 1): 77 nM
EC50 (RS4-11): 610 nM
solubility thermodynamic [2]: < 1 µM

O=C(NS(=O)(=O)c1ccc(N[C@H](CCN2CCOCC2)CSc2ccccc2)c(S(=O)(=O)C(F)(F)F)c1)c1ccc(N2CCC(Sc3ccccc3-c3ccc(Cl)cc3)CC2)cc1
IC50 [1]: 61 nM
IC50 (Bcl-2-like protein 1): 31 nM
EC50 (RS4-11): > 516 nM
solubility thermodynamic [2]: 27 µM (≈ 25.9 µg/mL)

O=C(NS(=O)(=O)c1ccc(N[C@H](CCN2CCOCC2)CSc2ccccc2)c(S(=O)(=O)C(F)(F)F)c1)c1ccc(N2CCC(Oc3ccccc3-c3ccc(Cl)cc3)CC2)cc1
IC50 [1]: 250 nM
IC50 (Bcl-2-like protein 1): 38 nM
EC50 (RS4-11): > 921 nM
solubility thermodynamic [2]: 35 µM (≈ 33 µg/mL)

CN(C)C(=O)COc1cccc(-c2ccc(Cl)cc2)c1CN1CCN(c2ccc(C(=O)NS(=O)(=O)c3ccc(N[C@H](CCN4CCOCC4)CSc4ccccc4)c(S(=O)(=O)C(F)(F)F)c3)cc2)CC1
IC50 [1]: < 10 nM
IC50 (Bcl-2-like protein 1): < 10 nM
EC50 (RS4-11): 18 nM
solubility thermodynamic [2]: < 1 µM

O=C(NS(=O)(=O)c1ccc(N[C@H](CCN2CCOCC2)CSc2ccccc2)c(S(=O)(=O)C(F)(F)F)c1)c1ccc(N2CCN(Cc3ccccc3-c3ncc(Cl)cn3)CC2)cc1
IC50 [1]: 21 nM
IC50 (Bcl-2-like protein 1): 21 nM
EC50 (RS4-11): 3980 nM
solubility thermodynamic [2]: < 1 µM

O=C(NS(=O)(=O)c1ccc(N[C@H](CCN2CCOCC2)CSc2ccccc2)c(S(=O)(=O)C(F)(F)F)c1)c1ccc(N2CCN(Cc3cn[nH]c3-c3ccc(Cl)cc3)CC2)cc1
IC50 [1]: 40 nM
IC50 (Bcl-2-like protein 1): 38 nM
EC50 (RS4-11): > 10000 nM
solubility thermodynamic [2]: < 1 µM

CC1(C)CCC(c2ccc(Cl)cc2)=C(CN2CCN(c3ccc(C(=O)NS(=O)(=O)c4ccc(N[C@H](CCN5CCOCC5)CSc5ccccc5)c(S(=O)(=O)C(F)(F)F)c4)cc3)CC2)C1 [NAVITOCLAX]
EC50 (RS4-11): 14 nM

CN(C)C(=O)COc1ccc(-c2ccc(Cl)cc2)c(CN2CCN(c3ccc(C(=O)NS(=O)(=O)c4ccc(N[C@H](CCN5CCOCC5)CSc5ccccc5)c(S(=O)(=O)C(F)(F)F)c4)cc3)CC2)c1
IC50 [1]: < 10 nM
IC50 (Bcl-2-like protein 1): < 10 nM
EC50 (RS4-11): 51 nM
solubility thermodynamic [2]: 2 µM (≈ 2.09 µg/mL)

N=C(NS(=O)(=O)c1ccc(N[C@H](CCN2CCOCC2)CSc2ccccc2)c(S(=O)(=O)C(F)(F)F)c1)c1ccc(N2CCN(Cc3ccccc3-c3ccc(Cl)cc3)CC2)cc1
IC50 [1]: 19 nM
IC50 (Bcl-2-like protein 1): 63 nM
EC50 (RS4-11): > 3190 nM
solubility thermodynamic [2]: < 1 µM

O=C(NS(=O)(=O)c1ccc(N[C@H](CCN2CCOCC2)CSc2ccccc2)c(S(=O)(=O)C(F)(F)F)c1)c1ccc(N2CCC(CO)(Cc3ccccc3-c3ccc(Cl)cc3)CC2)cc1
IC50 [1]: 59 nM
IC50 (Bcl-2-like protein 1): < 10 nM
EC50 (RS4-11): 112 nM
solubility thermodynamic [2]: 6 µM (≈ 5.83 µg/mL)

O=C(NS(=O)(=O)c1ccc(N[C@H](CCN2CCOCC2)CSc2ccccc2)c(S(=O)(=O)C(F)(F)F)c1)c1ccc(N2CCC(S(=O)(=O)c3ccccc3-c3ccc(Cl)cc3)CC2)cc1
IC50 [1]: 87 nM
IC50 (Bcl-2-like protein 1): 21 nM
EC50 (RS4-11): > 1100 nM
solubility thermodynamic [2]: 27 µM (≈ 26.8 µg/mL)

CN(C)CCOc1cccc(-c2ccc(Cl)cc2)c1CN1CCN(c2ccc(C(=O)NS(=O)(=O)c3ccc(N[C@H](CCN4CCOCC4)CSc4ccccc4)c(S(=O)(=O)C(F)(F)F)c3)cc2)CC1
IC50 [1]: < 10 nM
EC50 (RS4-11): 4 nM
solubility thermodynamic [2]: < 1 µM

O=C(NS(=O)(=O)c1ccc(N[C@H](CCN2CCOCC2)CSc2ccccc2)c(S(=O)(=O)C(F)(F)F)c1)c1csc(N2CCN(Cc3ccccc3-c3ccc(Cl)cc3)CC2)n1
pKa [3]: 2.6
IC50 [1]: 119 nM
IC50 (Bcl-2-like protein 1): 98 nM
EC50 (RS4-11): 385 nM
solubility thermodynamic [2]: 2 µM (≈ 1.9 µg/mL)

O=C(NS(=O)(=O)c1ccc(N[C@H](CCN2CCOCC2)CSc2ccccc2)c(S(=O)(=O)C(F)(F)F)c1)c1ccc(N2CCN(Cc3ccccc3-c3ccc(Cl)cc3)CC2)cc1
IC50 [1]: 11 nM
IC50 (Bcl-2-like protein 1): 16 nM
EC50 (RS4-11): 11 nM
solubility thermodynamic [2]: 14 µM (≈ 13.2 µg/mL)

O=C(NS(=O)(=O)c1ccc(N[C@H](CCN2CCOCC2)CSc2ccccc2)c(S(=O)(=O)C(F)(F)F)c1)c1cnc(N2CCN(Cc3ccccc3-c3ccc(Cl)cc3)CC2)nc1
pKa [3]: 3.5
IC50 [1]: 18 nM
IC50 (Bcl-2-like protein 1): 39 nM
EC50 (RS4-11): 177 nM
solubility thermodynamic [2]: 3 µM (≈ 2.83 µg/mL)

O=C(NS(=O)(=O)c1ccc(N[C@H](CCN2CCOCC2)CSc2ccccc2)c(S(=O)(=O)C(F)(F)F)c1)c1ccc(N2CCC([S@+]([O-])c3ccccc3-c3ccc(Cl)cc3)CC2)cc1
IC50 [1]: 545 nM
IC50 (Bcl-2-like protein 1): 54 nM
EC50 (RS4-11): > 1100 nM
solubility thermodynamic [2]: 12 µM (≈ 11.7 µg/mL)

Cn1ncc(CN2CCN(c3ccc(C(=O)NS(=O)(=O)c4ccc(N[C@H](CCN5CCOCC5)CSc5ccccc5)c(S(=O)(=O)C(F)(F)F)c4)cc3)CC2)c1-c1ccc(Cl)cc1
IC50 [1]: < 10 nM
IC50 (Bcl-2-like protein 1): < 10 nM
EC50 (RS4-11): 420 nM
solubility thermodynamic [2]: < 1 µM
